Experimental findings from PubChem BioAssay AID720543 (The Scripps Research Institute Molecular Screening Center, 2013) are described below.

Hit rate of the full screen: of about 370,000 compounds, about 2,000 (0.54%) were called active. Many of the other results were omitted from the sample, so actives are more common in it than they were. Unmarked numbers belong to inactive results.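 Rule for the calls: active = inhibition exceeding the mean over every tested compound plus 3 SD (cut at about 30% in these data); inactive = the rest.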

(Lyso)-N-acylphosphatidylethanolamine lipase (Mus musculus), sequence (Q8VD66 whole entry, looked up): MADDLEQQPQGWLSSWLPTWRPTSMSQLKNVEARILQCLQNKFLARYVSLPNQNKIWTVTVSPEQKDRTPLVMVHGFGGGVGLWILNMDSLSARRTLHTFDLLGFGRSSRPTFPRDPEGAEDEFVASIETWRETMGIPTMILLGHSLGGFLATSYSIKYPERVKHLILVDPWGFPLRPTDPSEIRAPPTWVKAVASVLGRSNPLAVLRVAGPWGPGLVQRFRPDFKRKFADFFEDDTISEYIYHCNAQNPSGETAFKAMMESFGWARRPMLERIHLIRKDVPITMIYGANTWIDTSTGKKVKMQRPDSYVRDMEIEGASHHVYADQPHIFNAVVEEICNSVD

This assay has as its target (Lyso)-N-acylphosphatidylethanolamine lipase (Mus musculus) (UniProt Q8VD66). In words: mouse ABHD4 hydrolase activity blockers – biochemical, fluorescence polarization, primary screen (AID 720543).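 Note: 0% = plate median of compound wells and 100% = S159A mutant with DMSO.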 Particulars: purified mABHD4, FP-Rh probe fluorescence polarization; at 8.92 µM; stronger effect = higher value. Summed up: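 Assay system: wild-type mouse ABHD4 protein; compound: single nominal dose of 8.92 µM, 0.89% DMSO final; schedule: 45 min + 60 min at 25 °C; measured by: FP readout, ex 525 nm / em 598 nm; evaluation: % inhibition of FP-Rh probe binding versus controls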
Regarding `COc1cc(NC(=S)NNC(=O)CC(C)C)c(OC)cc1Cl`, the inhibition is 1.23%.
As for `CCOCCOCCC(C(=O)O)P(=O)(c1ccccc1)c1ccccc1` (configuration not stated), the inhibition was 4.54%.
The result for `CCC[C@H]1C(=O)CC[C@@]23CCCN2C(=O)CCC[C@@H]13` reads -0.16%; that for `CC(=O)O[C@@]1(C(C)=O)CCC2[C@H]3C=C(C)C4=CC(=O)CC[C@@]4(C)C3CC[C@]21C` (some centres not stated), 5.34%; that for `O=C1CC[C@@]23CCCN2C(=O)CCC[C@H]3[C@H]1Cc1ccccc1`, -0.8%.
The result for `COc1ccc2nc(Nc3nc4ccc(NC(C)=O)cc4s3)sc2c1` reads 37.7% (active).
The result for `O=C(CSc1nc2ccccc2s1)N=Nc1c(O)[nH]c2ccccc12` reads -11.2%; that for `CC1=C(C/C=C(\C)CCCC(C)CCCC(C)CCCC(C)C)C(=O)c2ccccc2C1=O` (configuration not stated), -0.54%; that for `CC(C)C[C@H](NC(=O)CC1CCCC1)C(=O)N1CCC[C@H]1C(=O)NCc1ccccc1`, 0.46%.
Consider `COc1ccc(C(C#N)Nc2ccc(C)cc2)cc1` (configuration not stated), for which the inhibition was 0.68%.
Then `COC(=O)c1oc2ccc(Br)cc2c1NC(C)=O`, with 40.3% (active); and `CCn1c(SCC(=O)Nc2cccc(F)c2)nnc1-c1cc2cc(Br)ccc2o1`, with -4.13%.
The result for `C=C(C)C1CC23C(=O)C4(C(=O)c5ccccc5)C[C@@]5(C)CCC(CC2C1(C)C)(C4=O)C35OC` (some centres not stated) reads -1.09%.
For the molecule `C/C(=N/N1CCN(Cc2cccc3ccccc23)CC1)c1cccnc1`, the inhibition was -2.15%.
The result for `CCCCCCSc1ccc(-c2nc3ccc(Cl)cn3c2NCc2ccccc2)cc1` reads 30.7% (active); that for `CCOC(=O)C1CCN(C(=O)C(C)(C)NC(=O)Nc2ccc(F)c(F)c2)CC1`, -6.47%; that for `NC(=O)COc1ccc(/C=N/NC(=O)C2CCCN2S(=O)(=O)c2ccc(Cl)cc2)cc1` (configuration not stated), -2.8%.
With `CC(C)(C)NC(=O)NC(=O)COC(=O)Cn1c(C(F)(F)F)nc2ccccc21`, the inhibition is 1.11%.
As for `CC1CN(Cc2nc3c(c(=O)n(C)c(=O)n3C)n2Cc2cccc(Cl)c2)CC(C)O1` (configuration not stated), the inhibition is 4.39%.
Then `CN(C)c1ccc(N/C=C/C(=O)C(F)(F)F)cc1`, with 49.4% (active); and `CCC1(CC)NC(=O)N(CC(=O)OCC(=O)Nc2ccc(C(F)(F)F)cc2)C1=O`, with -3.48%.
Then `Nc1[nH]c(C(=O)c2ccccc2)c(-c2ccncc2)c1C(=O)NCc1cccc2ccccc12`, with -0.51%.
For `CC1CN(/C=C/C(=O)C(F)(F)F)CC(C)O1` (configuration not stated), the inhibition was -3.37%.
The result for `CN1CCN(C(=O)c2cnn(-c3ccccc3)c2NC(=O)c2ccc([N+](=O)[O-])cc2)CC1` reads -2.86%; that for `CCCC(=O)N1c2ccc(-c3csc(N)n3)cc2CC1C` (configuration not stated), 6.5%; that for `Cc1ccc(S(=O)(=O)/N=S(\C)C(C)C)cc1` (configuration not stated), -2.12%.
On to `Cc1ccc(NS(=O)(=O)c2ccc(N/N=C/c3ccccc3OCC(=O)O)c([N+](=O)[O-])c2)c(C)c1`, for which the inhibition was 52.1% (active).
The result for `Cc1cccc(C(=O)NC(=S)N2CCN(c3ccc([N+](=O)[O-])cc3)CC2)c1` reads -5.02%.
Then `O=C(COC(=O)c1ccc(O)cc1O)c1ccc2c(c1)OCCO2`, with 36.5% (active); and `COc1ccc(C(=O)CSc2nnc(-c3cnccn3)n2-c2ccc(C)cc2)cc1`, with -7.18%.
Regarding `O=[N+]([O-])c1cc(Br)c(O)c(/C=N/Nc2nc3ccccc3s2)c1`, the inhibition is 38.8% (active).
On to `Cc1ccc(S(=O)(=O)N[C@H](CO)C(C)C)cc1`, for which the inhibition is -3.46%.
For `CC(C)c1ccc(NC(=S)NC2CC3C=CC2C3)cc1` (configuration not stated), the inhibition was -0.07%.
`O=C(NCc1ccccc1)[C@@H]1CCCN1C(=O)[C@@H](NS(=O)(=O)c1ccc(F)cc1F)C1CCCCC1`: the inhibition is -7.63%.
Then `COC(CNC(=O)[C@H](Cc1ccccc1)NC1(C(=O)NC2CCCCC2)CCCCC1)OC`, with 3.57%.
The result for `O=C(c1ncn2c1c(=O)[nH]c1ccccc12)N1CCc2ccccc2C1` reads -9.48%.
On to `CCOC(=O)[C@]12CCCC=C1N(Cc1ccc(OC)cc1)C(=O)[C@@H]2CC(=O)N1CCOCC1`, for which the inhibition is 5.88%.
The result for `COC(=O)C1CN(CC(C)C)CCS(=O)(=O)N1Cc1ccc(C)cc1` (configuration not stated) reads 2.37%.
On to `Oc1c(Cl)cc(Cl)c(Cl)c1Cc1c(O)c(Cl)cc(Cl)c1Cl`, for which the inhibition was -117%.
Then `CCOc1cc(C(=O)N2CCc3cc(OC)c(OC)cc3C2)ccc1OC(F)F`, with -1.64%; and `CC(C)(C)NC(=O)C(c1cccnc1)N(C(=O)c1cnco1)c1ccc(C(C)(C)C)cc1` (configuration not stated), with -5.63%; and `O=C(O)C1C2CC2CN1C(=O)c1ccc(Cl)cc1Cl` (configuration not stated), with 0.74%.
The result for `COc1cc(/C=C2/C(=O)NN(c3cccc(Cl)c3)C2=O)cc(Br)c1O` reads 38.5% (active); that for `CCOc1ccc2nc(NCCNC(=O)C(C)(C)C)c(C)cc2c1`, -2.62%; that for `CNC(=S)NNC(=O)c1oc2nc(-c3ccccc3)cc(-c3ccco3)c2c1N`, 37.3% (active).
Then `COc1ccccc1-c1sc2ccccc2c1-c1ccc(Br)nc1`, with -9.92%.
For the molecule `CCOCCCNC(=O)C(NC(=O)c1ccccc1O)c1ccccc1` (configuration not stated), the inhibition is -0.7%.
The result for `CC(C)c1ccc(NC(=S)NNc2ccc(Cl)c(C(=O)O)c2)cc1` reads 37.3% (active); that for `NC(=O)C1CCN(C(=O)c2cc(S(=O)(=O)N3CCN(c4ccccc4)CC3)ccc2Cl)CC1`, 6.55%.
As to `CC1CCCCC1NC(=O)CSc1nnc(-c2ccncc2)n1CCCN(C)C` (configuration not stated), the inhibition was 18.4%.
With `Cc1ccc2c(C(=O)CN3CCCC3)c(C)[nH]c2c1`, the inhibition is 0.49%.
The result for `Cc1nc2sccn2c(=O)c1S(=O)(=O)NCCc1ccccc1` reads 0.82%; that for `O=C(OCc1ccccc1)N1CCC2CC1c1cc(N3CCN(S(=O)(=O)c4cc(Cl)cc(Cl)c4)CC3)ccc12` (configuration not stated), 2.29%.
`O=Nc1c(O)cc(O)c2ccccc12`: the inhibition is 55.7% (active).
The result for `NC(N)=N/N=C/c1ccc(OCc2ccc(Cl)cc2Cl)cc1` reads 31.7% (active).
The result for `O=[N+]([O-])/C=C/c1ccc2c(ccn2Cc2ccccc2)c1` reads -15%.
Then `COCCCNC(NC(=O)c1ccc(C)cc1)C(Cl)(Cl)Cl` (configuration not stated), with -5.04%; and `CCOC(=O)CSc1nnc(CNC(=O)c2ccco2)n1-c1ccc(F)cc1`, with 0.65%; and `N#Cc1ccc(OC[C@@H](O)CN2CCC(C(O)(c3ccccc3)c3ccccc3)CC2)c(F)c1`, with 3.13%.
Take `Cc1ccccc1NC(=O)CSc1ccc2nnc(-c3ccccn3)n2n1`: the inhibition was 5.22%.
Then `CCC(C)[C@@H](C(=O)OC)N(CCc1cn(Cc2ccccc2)nn1)S(=O)(=O)c1ccccc1Br` (some centres not stated), with -6.72%; and `COc1cc(/C=C/C(=O)n2cnc3ccccc32)cc(OC)c1OC`, with -5.44%; and `CC(Oc1ccc(Cl)cc1)c1ccnn1S(C)(=O)=O` (configuration not stated), with 1.1%.
Consider `COC(=O)c1ccc(CN(c2ccccc2OC)S(=O)(=O)c2cccs2)o1`, for which the inhibition is 4.33%.
As to `Nc1ncnc2c1ncn2[C@@H]1O[C@H](CNS(=O)(=O)c2ccc(-c3ccno3)s2)[C@@H](O)[C@H]1O`, the inhibition is -3.46%.
Then `Cc1ccc(NC(=O)Cc2nc(COC(=O)C(C)NS(=O)(=O)c3ccc(C)cc3)cs2)cc1` (configuration not stated), with 30% (active); and `Cc1c(CC(=O)N2CCN(C(=O)C3COc4ccccc4O3)CC2)c(=O)oc2c(O)c(O)ccc12` (configuration not stated), with 31.1% (active).
In the case of `CN(C)S(=O)(=O)c1cccc(C(=O)N/N=C\c2ccco2)c1`, the inhibition was 5.39%.
The result for `CS(=O)(=O)N1CCCC(C(=O)Nc2ccccc2C(F)(F)F)C1` (configuration not stated) reads -11.1%; that for `Brc1ccccc1C1Nc2cccc3cccc(c23)N1`, 45.1% (active); that for `O=C(CCCc1ccccc1)NCc1ccccc1`, -1.11%.
For `COc1ccc2c(C(C)c3ccc(N)cc3)cn(C)c2c1` (configuration not stated), the inhibition is -3.15%.
On to `Cc1ccc(C)c(NC(=O)NNC(=O)c2ccc3ccccc3c2O)c1`, for which the inhibition was 8.45%.
The result for `O=C(CN(Cc1ccc(Br)cc1)S(=O)(=O)c1ccccc1)NCc1ccncc1` reads -0.4%; that for `CCN(CC)CCCC(C)n1c2nc(=O)[nH]c(=O)c-2nc2cc(Cl)ccc21` (configuration not stated), 29.5% (active); that for `O=C(NCCCc1ccccc1)[C@H](Cc1ccccc1)NC1(C(=O)NCCc2c[nH]c3ccccc23)CCC1`, -14.2%.
Then `c1coc(CCNc2ncnc3ccc(-c4ccc5c(c4)OCO5)cc23)c1`, with -22.8%.
With `COc1ccccc1Cc1c(-c2ccc(Cl)cc2)nc2ccc(Cl)cn12`, the inhibition was -4.24%.
With `OC(c1ccccc1)(c1ccccc1)C1CCN(CCCOc2ccc(-c3ccsc3)cc2)CC1`, the inhibition was 13.8%.
Then `CCN(CC)C(=O)CC[C@H]1CC[C@]2(CCCN(Cc3ccc(Cl)cc3)C2)O1`, with -3.65%; and `CC(C)(C)C(=O)OCc1nc(-c2ccc(O)c(O)c2)cs1`, with 39.5% (active); and `COC(=O)[C@]12C[C@H](CC(=O)NCCc3ccccc3OC)C(=O)N(Cc3ccco3)C1=C[C@H](C(C)C)O[C@@H]2C1CC1`, with -4.62%.
